According to ChEMBL document CHEMBL4330063, “New naphthopyran analogues of LY290181 as potential tumor vascular-disrupting agents” (Eur J Med Chem, 2019):
The source made the active and inactive calls. No cut-off for these calls is given here.

Columns and labels:
518A2 [1] = assay: Antiproliferative activity against human 518A2 cells after 72 hrs by MTT assay; type: functional, cell-based; conditions: for IC50: 518A2, 72 h
Method in brief: (§1)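 MTT read-out after 72 h of continuous exposure. Viability is expressed as percentage of viable cells relative to untreated controls. IC50 comes from dose-response curves. Values are means±SD of four independent experiments (two for some entries). DMSO was below 1%, with vehicle controls at equal DMSO. Precipitation was excluded spectrometrically and microscopically.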

HT-29 [2] = assay: Antiproliferative activity against human HT-29 cells after 72 hrs by MTT assay; type: functional, cell-based; conditions: HT-29, 72 h; method in brief: as §1
A2780 = assay: Antiproliferative activity against human A2780 cells after 72 hrs by SRB assay; type: functional, cell-based; conditions: A2780, 72 h
Method in brief: (§2)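 Ovarian A2780 and cisplatin-resistant A2780cis cells were exposed for 72 h and stained with SRB. IC50 comes from dose-response curves, as means±SD of three independent experiments. Final DMSO was below 1%, with matched vehicle controls.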

[3] = Antiproliferative activity against human A2780cis cells after 72 hrs by SRB assay; type: functional, cell-based; method in brief: as §2
DLD-1 = assay: Antiproliferative activity against human DLD1 cells after 72 hrs by MTT assay; type: functional, cell-based; conditions: DLD-1, 72 h; method in brief: as §1
EA.hy 926 [4] = assay: Antiproliferative activity against human EAhy926 cells after 72 hrs by MTT assay; type: functional, cell-based; conditions: EA.hy 926, 72 h; method in brief: as §1
PANC-1 = assay: Antiproliferative activity against human PANC1 cells after 72 hrs by MTT assay; type: functional, cell-based; conditions: PANC-1, 72 h; method in brief: as §1
HCT-116 = assay: Antiproliferative activity against human HCT116 cells after 72 hrs by MTT assay; type: functional, cell-based; conditions: HCT-116, 72 h; method in brief: as §1
[5] = Antiproliferative activity against human KB-V1/Vbl cells after 72 hrs by MTT assay; type: functional, cell-based; method in brief: as §1
[6] = Antiproliferative activity against human MCF7/Topo cells after 72 hrs by MTT assay; type: functional, cell-based; method in brief: as §1
EA.hy 926 [7] = assay: Antiangiogenic activity against human EAhy926 cells assessed as inhibition of tube formation on matrigel at 100 nM after 24 hrs by light microscopic analysis; type: functional, cell-based
Method in brief: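 Ea.Hy926 endothelial hybrid cells were seeded on matrigel with compound and examined for tubular/cord-like network formation versus untreated controls. Viability under the same conditions was checked in parallel by MTT to exclude cytotoxic effects.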

EA.hy 926 [8] = assay: Cytotoxicity against human EAhy926 cells at 100 nM after 24 hrs by MTT assay relative to control; type: cell-based; conditions: ea.hy 926, 24 h, 0.1 µM
HT-29 [9] = assay: Cell cycle arrest in human HT-29 cells assessed as accumulation of cells at sub G1 phase at 100 nM after 24 hrs by propidium iodide staining-based flow cytometric analysis (reference value: 1.2 +/- 0.3%); type: functional
HT-29 [10] = assay: Cell cycle arrest in human HT-29 cells assessed as accumulation of cells at sub G1 phase at 250 nM after 24 hrs by propidium iodide staining-based flow cytometric analysis (reference value: 1.2 +/- 0.3%); type: functional
HT-29 [11] = assay: Cell cycle arrest in human HT-29 cells assessed as accumulation of cells at sub G1 phase at 350 nM after 24 hrs by propidium iodide staining-based flow cytometric analysis (reference value: 1.2 +/- 0.3%); type: functional
HT-29 [12] = assay: Cell cycle arrest in human HT-29 cells assessed as accumulation of cells at G1 phase at 100 nM after 24 hrs by propidium iodide staining-based flow cytometric analysis (reference value: 75.1 +/- 1.1%); type: functional
HT-29 [13] = assay: Cell cycle arrest in human HT-29 cells assessed as accumulation of cells at G1 phase at 250 nM after 24 hrs by propidium iodide staining-based flow cytometric analysis (reference value: 75.1 +/- 1.1%); type: functional
HT-29 [14] = assay: Cell cycle arrest in human HT-29 cells assessed as accumulation of cells at G1 phase at 350 nM after 24 hrs by propidium iodide staining-based flow cytometric analysis (reference value: 75.1 +/- 1.1%); type: functional
HT-29 [15] = assay: Cell cycle arrest in human HT-29 cells assessed as accumulation of cells at S phase at 100 nM after 24 hrs by propidium iodide staining-based flow cytometric analysis (reference value: 12.3 +/- 0.4%); type: functional
HT-29 [16] = assay: Cell cycle arrest in human HT-29 cells assessed as accumulation of cells at S phase at 250 nM after 24 hrs by propidium iodide staining-based flow cytometric analysis (reference value: 12.3 +/- 0.4%); type: functional
HT-29 [17] = assay: Cell cycle arrest in human HT-29 cells assessed as accumulation of cells at S phase at 350 nM after 24 hrs by propidium iodide staining-based flow cytometric analysis (reference value: 12.3 +/- 0.4%); type: functional
HT-29 [18] = assay: Cell cycle arrest in human HT-29 cells assessed as accumulation of cells at G2/M phase at 100 nM after 24 hrs by propidium iodide staining-based flow cytometric analysis (reference value: 11.4 +/- 1.4%); type: functional
HT-29 [19] = assay: Cell cycle arrest in human HT-29 cells assessed as accumulation of cells at G2/M phase at 250 nM after 24 hrs by propidium iodide staining-based flow cytometric analysis (reference value: 11.4 +/- 1.4%); type: functional
HT-29 [20] = assay: Cell cycle arrest in human HT-29 cells assessed as accumulation of cells at G2/M phase at 350 nM after 24 hrs by propidium iodide staining-based flow cytometric analysis (reference value: 11.4 +/- 1.4%); type: functional
518A2 [21] = assay: Induction of apoptosis in human 518A2 cells at 100 nM after 24 hrs by TUNEL assay relative to control; type: functional
Tubulin (Homo sapiens) = Tubulin (Homo sapiens) (UniProt P68371+Q9H4B7+P0DPH7+P68366+Q13509+Q71U36+P04350+Q3ZCM7+P07437+P68363+Q9BQE3+Q6PEY2+Q13885+Q9BVA1+Q9BUF5); assay: Induction of microtubule disruption in human 518A2 cells at 100 nM after 3 hrs by DAPI staining-based fluorescence microscopic analysis; type: cell-based
Method in brief: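 Microtubule organization in 518A2 melanoma cells was checked by tubulin immunofluorescence staining after 3 h exposure to 100 nM, with DAPI as the nuclear counterstain. Images come from two independent experiments.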

Tubulin = Tubulin (Sus scrofa, UniProt P02554+P02550); assay: Inhibition of porcine brain tubulin polymerization after 2 hrs
518A2 [22] = assay: Effect on F-actin in human 518A2 cells assessed as thick stress fibers formation at 100 nM after 3 hrs by DAPI staining-based fluorescence microscopic analysis; type: cell-based
Method in brief: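 518A2 melanoma cells were treated with 100 nM for 3 h. Filamentous actin was fluorescence-labelled, nuclei were counterstained with DAPI, and the cells were imaged by fluorescence microscopy. Images come from two independent experiments.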

518A2 [23] = assay: Antimigratory activity against human 518A2 cells at 50 nM after 48 hrs by wound healing assay; type: functional, cell-based
518A2 [24] = assay: Induction of apoptosis in human 518A2 cells assessed as caspase-9 activity at 5 uM after 3.5 hrs by Caspase-Glo luminescence assay (reference value: 100 +/- 1.2%); type: functional
518A2 [25] = assay: Induction of apoptosis in human 518A2 cells assessed as accumulation at subG1 phase; type: functional, cell-based
518A2 [26] = assay: Induction of cell cycle arrest in human 518A2 cells; type: functional, cell-based
HT-29 [27] = assay: Cell cycle arrest in human HT-29 cells assessed as accumulation of cells at G2/M phase after 24 hrs by propidium iodide staining-based flow cytometric analysis; type: functional

Compound | Activity (518A2 [1]) | IC50 (518A2 [1]) | IC50 (HT-29 [2]) | IC50 (A2780) | IC50 [3] | IC50 (DLD-1) | IC50 (EA.hy 926 [4]) | IC50 (PANC-1) | IC50 (HCT-116) | IC50 [5] | IC50 [6] | Activity (EA.hy 926 [7]) | Activity (EA.hy 926 [8]) | Activity (HT-29 [9]) | Activity (HT-29 [10]) | Activity (HT-29 [11]) | Activity (HT-29 [12]) | Activity (HT-29 [13]) | Activity (HT-29 [14]) | Activity (HT-29 [15]) | further results
N#CC1=C(N)Oc2c(ccc3ccccc23)C1c1cc(F)cc(F)c1 (stereo not drawn) | Dose-dependent effect | 26.4 nM | 176 nM | 17 nM | 20.3 nM | 32.3 nM | 31.5 nM | 19.5 nM | 47 nM | 25.8 nM | 20.1 nM | Active | > 68% | 7.1% | 11.3% | 13.4% | 40.3% | 35.9% | 30.8% | 20.7% | Activity (HT-29 [16]): 19.2%; Activity (HT-29 [17]): 12.3%; Activity (HT-29 [18]): 31.8%; Activity (HT-29 [19]): 33.6%; Activity (HT-29 [20]): 43.5%; Activity (518A2 [21]): 67.5%; Activity (Tubulin (Homo sapiens)): Active; I50 (Tubulin): 9.6 µM; Activity (518A2 [22]): Active; Activity (518A2 [23]): Active; Activity (518A2 [24]): 133%; Activity (518A2 [25]): Active; Activity (518A2 [26]): inactive; Activity (HT-29 [27]): Dose-dependent effect
N#CC1=C(N)Oc2c(ccc3ccccc23)C1c1cccc([N+](=O)[O-])c1 (stereo not drawn) | Dose-dependent effect | 35.9 nM | 46.9 nM | 18.7 nM | 26 nM | 33.7 nM | 35.6 nM | 12.5 nM | 44.3 nM | 22.6 nM | 11.8 nM | Active | > 68% | 6.1% | 13% | 12.2% | 49.3% | 51.7% | 39.8% | 26.2% | Activity (HT-29 [16]): 22.4%; Activity (HT-29 [17]): 24.1%; Activity (HT-29 [18]): 18.4%; Activity (HT-29 [19]): 12.9%; Activity (HT-29 [20]): 23.9%; Activity (518A2 [21]): 61.4%; Activity (Tubulin (Homo sapiens)): Active; I50 (Tubulin): 7.1 µM; Activity (518A2 [22]): Active; Activity (518A2 [23]): Active; Activity (518A2 [24]): 114.7%; Activity (518A2 [25]): Active; Activity (518A2 [26]): inactive; Activity (HT-29 [27]): Dose-dependent effect
